Reference: BindingDB's records for doi:10.1021/jm020269o (The Pennsylvania State University, 2003)

Legend:
[1] = molecular target: T1, Bifunctional epoxide hydrolase 2 (Mus musculus, UniProt P34914); test: Inhibitory activity against murine soluble epoxide hydrolase
T1 sequence (P34914 whole entry): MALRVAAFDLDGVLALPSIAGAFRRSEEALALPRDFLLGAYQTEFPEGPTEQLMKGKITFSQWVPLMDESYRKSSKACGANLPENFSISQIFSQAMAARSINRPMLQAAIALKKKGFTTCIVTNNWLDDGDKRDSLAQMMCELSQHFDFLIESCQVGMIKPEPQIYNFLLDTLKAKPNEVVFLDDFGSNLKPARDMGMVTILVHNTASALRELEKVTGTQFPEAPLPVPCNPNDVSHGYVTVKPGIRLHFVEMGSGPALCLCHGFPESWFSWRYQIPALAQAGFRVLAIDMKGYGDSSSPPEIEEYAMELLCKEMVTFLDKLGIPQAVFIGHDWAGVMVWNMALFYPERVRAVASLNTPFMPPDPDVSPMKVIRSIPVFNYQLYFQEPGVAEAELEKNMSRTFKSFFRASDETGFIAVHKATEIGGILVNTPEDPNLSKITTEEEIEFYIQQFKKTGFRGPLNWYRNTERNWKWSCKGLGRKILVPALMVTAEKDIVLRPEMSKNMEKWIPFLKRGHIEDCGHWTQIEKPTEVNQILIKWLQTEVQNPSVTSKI
How it was run: (§1)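 Recombinant sEH (human HsEH or mouse MsEH) was expressed in baculovirus, affinity-purified to at least 97% purity, and had no detectable esterase or glutathione transferase activity. Enzyme (HsEH 0.20 µM, MsEH 0.10 µM) was preincubated with inhibitor for 5 min at 30 °C in pH 7.4 sodium phosphate buffer. Racemic 4-nitrophenyl-trans-2,3-epoxy-3-phenylpropyl carbonate (40 µM) was then added. 4-Nitrophenolate was read at 405 nm over 1 min. Assays were run in triplicate, with inhibitor up to 500 µM. IC50 came from regression of at least five points.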

[2] = molecular target: T2, Bifunctional epoxide hydrolase 2 (Homo sapiens, UniProt P34913); test: Inhibitory activity against human soluble epoxide hydrolase; how it was run: as §1
T2 sequence (P34913 whole entry): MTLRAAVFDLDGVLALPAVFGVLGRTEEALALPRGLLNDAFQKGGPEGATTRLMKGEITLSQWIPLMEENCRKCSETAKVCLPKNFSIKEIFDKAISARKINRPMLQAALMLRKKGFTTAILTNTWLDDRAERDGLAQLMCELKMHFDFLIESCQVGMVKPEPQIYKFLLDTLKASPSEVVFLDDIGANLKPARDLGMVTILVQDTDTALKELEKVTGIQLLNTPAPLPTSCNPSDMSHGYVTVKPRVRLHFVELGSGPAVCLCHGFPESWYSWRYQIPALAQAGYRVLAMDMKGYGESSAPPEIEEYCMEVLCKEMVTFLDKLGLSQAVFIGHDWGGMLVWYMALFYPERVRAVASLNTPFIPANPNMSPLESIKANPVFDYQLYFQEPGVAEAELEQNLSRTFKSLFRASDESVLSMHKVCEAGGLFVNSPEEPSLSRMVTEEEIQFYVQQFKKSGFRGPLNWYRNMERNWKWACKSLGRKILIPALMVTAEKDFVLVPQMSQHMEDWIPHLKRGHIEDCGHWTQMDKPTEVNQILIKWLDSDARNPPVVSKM

Row | SMILES | IC50 [1] [µM] | IC50 [2] [µM]
1 | CCCCCCCCCCCCNC(=O)NC1CCCC1 [1-Cyclopentyl-3-dodecyl-urea] | 0.1 | 0.549
2 | CCCCCCCCCCCCNC(=O)NCC(C)(C)C(C)(C)C [1-Dodecyl-3-(2,2,3,3-tetramethyl-butyl)-urea] | 0.129 | 229
3 | CCCCCCNC(=O)NC [1-Hexyl-3-methyl-urea] | 224 | –
4 | CN(C(=O)NC1CCCCC1)c1ccccc1 [3-Cyclohexyl-1-methyl-1-phenyl-urea] | 195 | 129
5 | CC(C)(C)OC(=O)CNC(=O)NC1CCCCC1 [(3-Cyclohexyl-ureido)-acetic acid tert-butyl ester] | 4.37 | 19
6 | O=C(Nc1ccc(Cl)c(Cl)c1)Nc1ccc(Cl)c(Cl)c1 [US8815951, 299] | – | 0.257
